Broadly, the MIC is the smallest concentration in the dilution series that meets the test's criterion for growth inhibition. A high value points to weaker potency. Usually zone of inhibition stands for the extent of the growth-free halo in a diffusion test. Usually Inhibition stands for the percentage by which the read-out fell short of the control. As a reminder, the inhibition is the drop in the measured response relative to a control, in per cent. A higher inhibition goes with strong suppression.

The test system of data set [1] is Mycobacterium tuberculosis. Nature of the data set: Antituberculosis activity against Mycobacterium tuberculosis H37Rv by Microplate Alamar Blue Assay. The data set is classed as functional. An outline of the steps: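 MIC against M. tuberculosis H37Rv (ATCC 27294) in BACTEC 12B medium by broth microdilution (MABA). Primary actives were retested at lower concentrations. MIC is the lowest concentration giving a […] fluorescence reduction versus controls. Fluorescent compounds were run in the BACTEC 460 radiometric system. Rifampin was the reference.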
(The colour change of resazurin is a common sign of viable cells or microbes.)

The test system of another data set is Pseudomonas aeruginosa. Nature of the data set: Antibacterial activity against Pseudomonas aeruginosa at 50 to 100 uM after 24 hrs by well diffusion method. The data set is classed as functional. An outline of the steps: (§1)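 Agar well diffusion: nutrient agar plates with 10 mm wells cut by sterile cork borer; 24-h subcultured bacteria swabbed onto the plates from nutrient broth. Compounds were dissolved in chloroform and added to wells at […]. Gentamycin served as the standard antibiotic.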

A short description of data set [2]: Cytotoxicity against Vero-C1008 cells at 6.25 to 50 ug/ml. The data set is classed as cell-based. To be noted: chlorocebus sabaeus. An outline of the steps:
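Vero-C-1008 cells were exposed to compounds at several concentrations across 6.25–50 µg/ml. Cytotoxicity was read out by neutral red uptake.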

Another data set concerns Salmonella typhi. Nature of the data set: Antibacterial activity against Salmonella typhi at 50 to 100 uM after 24 hrs by well diffusion method. The data set is classed as functional, Salmonella enterica subsp. enterica serovar Typhi. An outline of the steps: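 Agar well diffusion on nutrient agar plates; wells cut with a 10 mm sterile cork borer. Plates swabbed with 24-h subcultured bacteria from nutrient broth. Compounds dissolved in chloroform and added to wells at a range of concentrations. Gentamycin was the standard.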
For orientation: A growth-free zone around the sample is the usual read-out of agar diffusion tests.

A further data set relates to Staphylococcus aureus. Nature of the data set: Antibacterial activity against Staphylococcus aureus at 50 to 100 uM after 24 hrs by well diffusion method. The data set is classed as functional. In outline:
as §1

The subject of another data set is Escherichia coli. Nature of the data set: Antibacterial activity against Escherichia coli at 50 to 100 uM after 24 hrs by well diffusion method. The data set is classed as functional. An outline of the steps: as §1

For `COC(=O)CSc1nnc(Cc2csc(NC(C)=O)n2)n1NC(=O)c1ccccc1`, the MIC in data set [1] was less than 6.25 mg/L. The zone of inhibition in the data set with Pseudomonas aeruginosa is 11 mm; in the data set with Staphylococcus aureus, 22 mm; in the data set with Escherichia coli, 24 mm. For the same molecule, in data set [2], the Activity entry is on record as “Non-toxic”. In addition, in the data set on Salmonella typhi, the Inhibition was determined as 24%.
For GENTAMICIN, the inhibition is 35% with Pseudomonas aeruginosa, 30% in the data set on Salmonella typhi (Salmonella enterica subsp. enterica serovar Typhi), 34% in the data set on Staphylococcus aureus and 31% with Escherichia coli.
As to `O=C(CSc1nnc(Cc2csc(NC(=O)CCl)n2)n1NC(=O)c1ccccc1)NNC(=O)c1ccccc1`, in data set [1], the MIC was less than 6.25 mg/L. Moreover, the Activity entry in data set [2] was “Non-toxic”.
Molecule `N#CCSc1nnc(Cc2csc(NC(=O)CCl)n2)n1NC(=O)c1ccccc1` gave an MIC in data set [1] of less than 6.25 mg/L. In addition, the zone of inhibition is 16 mm with Pseudomonas aeruginosa, 20 mm in the data set with Staphylococcus aureus and 10 mm with Escherichia coli. In data set [2], the Activity result is “Non-toxic”. The same molecule showed an Inhibition with Salmonella typhi of 10%.
On to `Nn1c(S)nnc1CSc1nnc(Cc2csc(NC(=O)c3ccccc3)n2)n1NC(=O)c1ccccc1`, for which the MIC in data set [1] is less than 6.25 mg/L. Further, the zone of inhibition stood at 18 mm in the data set with Pseudomonas aeruginosa, 12 mm with Staphylococcus aureus and 18 mm with Escherichia coli. Also, in data set [2], the Activity result is “Non-toxic”. In the data set with Salmonella typhi, this molecule had an Inhibition of 14%.
On to `CC(=O)NNC(=O)CSc1nnc(Cc2csc(NC(C)=O)n2)n1NC(=O)c1ccccc1`, for which the MIC in data set [1] is less than 6.25 mg/L. Further, the zone of inhibition with Pseudomonas aeruginosa came to 18 mm; in the data set with Staphylococcus aureus, 21 mm; with Escherichia coli, 10 mm. Moreover, the Activity entry in data set [2] is “Non-toxic”. The same molecule came in with an Inhibition in the data set with Salmonella typhi of 18%.
In data set [1], `CC(=O)NNC(=O)CSc1nnc(Cc2csc(NC(=O)c3ccccc3)n2)n1NC(=O)c1ccccc1` registered a minimal inhibitory concentration (MIC) of less than 6.25 mg/L. In data set [2], the Activity entry was “Non-toxic”.
In turn, `COC(=O)CSc1nnc(Cc2csc(NC(=O)CCl)n2)n1NC(=O)c1ccccc1` gave an MIC in data set [1] of less than 6.25 mg/L. Moreover, the zone of inhibition with Pseudomonas aeruginosa was 22 mm; with Staphylococcus aureus, 24 mm; with Escherichia coli, 20 mm. The Activity result in data set [2] is given as “Non-toxic”. In the data set with Salmonella typhi, the Inhibition was 18%.
In data set [1], `CC(=O)Nc1nc(Cc2nnc(SCc3nnc(S)n3N)n2NC(=O)c2ccccc2)cs1` yielded an MIC of less than 6.25 mg/L. Also, the zone of inhibition in the data set with Pseudomonas aeruginosa is 16 mm; with Staphylococcus aureus, 14 mm; in the data set with Escherichia coli, 12 mm. For the same molecule, the Activity entry in data set [2] is “Non-toxic”. Moreover, the Inhibition in the data set on Salmonella typhi is recorded as 18%.
In data set [1], `O=C(O)CCNc1nc(Cc2nnc(SCC(=O)NNC(=O)CCl)n2NC(=O)c2ccccc2)cs1` had an MIC of less than 6.25 mg/L. Besides, in data set [2], the Activity result was “Non-toxic”.
Take `O=C(CCl)NNC(=O)CSc1nnc(Cc2csc(NC(=O)c3ccccc3)n2)n1NC(=O)c1ccccc1`: in data set [1], the MIC was less than 6.25 mg/L. For the same molecule, the Activity result in data set [2] is listed as “Non-toxic”.
Regarding `CC(=O)Nc1nc(Cc2nnc(SCC(=O)NNC(=O)c3ccccc3)n2NC(=O)c2ccccc2)cs1`, the MIC in data set [1] was less than 6.25 mg/L. In data set [2], the Activity entry was “Non-toxic”.
On the same counts, the results for `CC(=O)Nc1nc(Cc2nnc(SCC(=O)NNC(=O)CCl)n2NC(=O)c2ccccc2)cs1` are less than 6.25 mg/L and “Non-toxic”.
The matching figures for `O=C(CCl)NNC(=O)CSc1nnc(Cc2csc(NC(=O)CCl)n2)n1NC(=O)c1ccccc1`: less than 6.25 mg/L and “Non-toxic”.
The matching figures for `CC(=O)NNC(=O)CSc1nnc(Cc2csc(NCCC(=O)O)n2)n1NC(=O)c1ccccc1`: less than 6.25 mg/L and “Non-toxic”.
`O=C(CSc1nnc(Cc2csc(NC(=O)c3ccccc3)n2)n1NC(=O)c1ccccc1)NNC(=O)c1ccccc1` had an MIC in data set [1] of less than 6.25 mg/L. In data set [2], the Activity entry is reported as “Non-toxic”.
On the same counts, the results for `O=C(O)CCNc1nc(Cc2nnc(SCC(=O)NNC(=O)c3ccccc3)n2NC(=O)c2ccccc2)cs1` are less than 6.25 mg/L and “Non-toxic”.

The values are drawn from ChEMBL document CHEMBL1146374, “Clubbed triazoles: a novel approach to antitubercular drugs” (Eur J Med Chem, 2007).
